Laboratory results published in the M2OR odorant receptor database.

Assays:
Conditions in all cases: stereoisomer not certain
OR8B12 (Homo sapiens) = OR8B12 (Homo sapiens) (UniProt Q8NGG6)
In short: (§1)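 Whether a receptor–molecule pair is responsive (active) rests on the original authors' judgment that its measured signal was statistically different from baseline. Pairs without that judgment are non-responsive (inactive). Sources used varied assay methods, commonly transient luciferase assays in mammalian cell lines.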

OR8B2 (Homo sapiens) = OR8B2 (Homo sapiens) (UniProt Q96RD0)
Sequence of OR8B2 (Homo sapiens) (Q96RD0 whole entry): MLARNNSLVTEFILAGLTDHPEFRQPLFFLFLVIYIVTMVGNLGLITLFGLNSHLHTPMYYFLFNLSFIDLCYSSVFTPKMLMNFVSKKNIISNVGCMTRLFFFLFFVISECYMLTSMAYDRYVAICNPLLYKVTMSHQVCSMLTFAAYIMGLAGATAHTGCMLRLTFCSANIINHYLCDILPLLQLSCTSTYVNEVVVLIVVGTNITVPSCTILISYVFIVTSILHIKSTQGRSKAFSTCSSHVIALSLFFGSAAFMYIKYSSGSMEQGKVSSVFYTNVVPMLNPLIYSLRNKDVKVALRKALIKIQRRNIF
In short: as §1

OR8B2 L164F = test system: OR8B2 L164F
Sequence of OR8B2 L164F (as listed by the source, stated change not applied): as the sequence (Q96RD0 whole entry) above, with L164F counted along it
In short: as §1

OR8B2 S273F = test system: OR8B2 S273F
Sequence of OR8B2 S273F (as listed by the source, stated change not applied): as the sequence (Q96RD0 whole entry) above, with S273F counted along it
In short: as §1

OR8B3 (Homo sapiens) = OR8B3 (Homo sapiens) (UniProt Q8NGG8)
Sequence of OR8B3 (Homo sapiens) (Q8NGG8 whole entry): as the sequence (Q96RD0 whole entry) above, with R24Q, I34V, T47I, N94Y, R100Q, T205I, T208M counted along it
In short: as §1

OR8B3 H20R Q24R M114I = test system: OR8B3 H20R Q24R M114I
In short: as §1

OR8B3 H20R Q24R Y113H = test system: OR8B3 H20R Q24R Y113H
In short: as §1

OR8B3 H20R Q24R = test system: OR8B3 H20R Q24R
In short: as §1

OR8B4 (Homo sapiens) = OR8B4 (Homo sapiens) (UniProt Q96RC9)
Sequence of OR8B4 (Homo sapiens) (Q96RC9 whole entry): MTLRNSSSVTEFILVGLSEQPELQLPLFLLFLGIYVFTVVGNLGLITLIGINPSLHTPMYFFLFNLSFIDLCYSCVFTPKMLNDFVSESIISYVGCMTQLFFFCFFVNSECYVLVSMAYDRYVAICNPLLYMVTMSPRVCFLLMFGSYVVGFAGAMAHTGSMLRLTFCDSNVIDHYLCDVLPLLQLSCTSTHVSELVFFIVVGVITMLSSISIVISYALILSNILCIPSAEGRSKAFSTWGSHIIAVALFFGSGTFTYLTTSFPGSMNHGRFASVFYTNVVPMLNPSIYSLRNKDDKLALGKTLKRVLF
In short: as §1

OR8B4 = test system: OR8B4
Sequence of OR8B4 (as listed by the source): as the sequence (Q96RC9 whole entry) above, with E22G counted along it
In short: as §1

Measured: odorant receptor agonist call;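 note: active if original authors judged signal statistically different from baseline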

Sequence of OR8B12 (Homo sapiens) (Q8NGG6 whole entry): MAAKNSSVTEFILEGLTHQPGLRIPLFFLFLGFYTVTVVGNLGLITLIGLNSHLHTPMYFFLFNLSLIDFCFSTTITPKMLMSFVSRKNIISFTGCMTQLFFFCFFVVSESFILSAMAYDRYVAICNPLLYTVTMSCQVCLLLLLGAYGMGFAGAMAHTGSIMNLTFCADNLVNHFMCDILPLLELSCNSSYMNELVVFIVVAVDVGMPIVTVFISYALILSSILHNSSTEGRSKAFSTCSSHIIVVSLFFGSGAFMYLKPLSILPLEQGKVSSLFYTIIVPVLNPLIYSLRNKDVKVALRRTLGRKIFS

C=CCOC(=O)Cc1ccccc1
inactive: all assays above

Cc1c([N+](=O)[O-])c(C)c([N+](=O)[O-])c(C(C)(C)C)c1[N+](=O)[O-]
inactive: OR8B12 (Homo sapiens) | OR8B2 (Homo sapiens) | OR8B3 (Homo sapiens) | OR8B4 (Homo sapiens)
